Test: Toxicity liver stage against HepG2, at 10uM
Type: cell-based
Set-up: test concentration 10 uM, cell line HepG2-A16-CD81EGFP
Conditions: human, HepG2-A16-CD81EGFP cells; read-out: INHIBITION
Procedure, shortened: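 Uninfected HepG2-A16-CD81EGFP cells, 3 × 10^3 per well, 1536-well, plated on prespotted compound at 10 μM final, parasite-free screening media added to match infected plates; puromycin 10 μM positive, DMSO 0.5% negative; run in parallel with 48 h PbLuc assay at 37 °C, 5% CO2; viability by CellTiter-Glo luminescence, normalized to controls.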

Structure (SMILES)	cytotoxicity at 10 µM
c1cncc(CNCCc2cccs2)c1	-5.68%
COc1ccc(C[C@H]2CN(C(=O)c3cc(C)no3)CC[C@H]2OC)cc1	6%
O=C(Nc1cnccn1)[C@@H]1COC[C@H]2CN(c3ncc(F)cn3)C[C@H]21	-11.7%
CN(Cc1ccncc1)C1CCC[C@@H]2CN(c3ncccn3)C[C@H]12 (some centres undefined)	-3.21%
O=C([C@@H]1CC[C@@H]2[C@@H](CCN2Cc2ccncc2)O1)N1CCCCO1	-3.75%
Cc1ccc(N2CCCC3(COCCN(c4cnccn4)C3)C2)nn1 (centres undefined)	-139%
COCCC(=O)N1CCC2(CCCN2Cc2ccccc2)C1 (centres undefined)	10.4%
CC(C)OCCCNC(=O)CC1(Cn2cnnn2)CCCCC1	9.18%
COc1ccc(Cl)cc1CNCCCn1ccnc1	8.32%
O=c1[nH]c2c(c(=O)n1C1CCCCC1)CCC2Nc1ccccc1 (centres undefined)	0.795%
Cc1nc(N2CCCC2)nc2c1CCN(C(=O)CC1CC1)CC2	-9.6%
Cn1nc(C(=O)NC2CCCC2)cc1NC(=O)C1CC1	0.754%
CC1CCCN(C(=O)c2ccc(-c3ccco3)o2)C1 (centres undefined)	4.23%
Cc1nn(C)c(C)c1-c1cnc(CC2CCNC2)cn1 (centres undefined)	-8.41%
Cc1sc2c(C3CCCN(S(C)(=O)=O)C3)nc(C)n2c1C (centres undefined)	-33%
c1cncc(CN2CCCC(c3nnc(-c4cnccn4)o3)C2)c1 (centres undefined)	-7.36%
O=C(c1cc(C2CCCCN2C(=O)C2CCC2)n[nH]1)N1CCOCC1 (centres undefined)	-14%
COCC(=O)N1CCC(c2n[nH]c3nccnc23)CC1	-8.38%
O=C(CCNc1ccc(Br)cn1)NCc1ccncc1	-0.222%
Cc1c(C(=O)N(C)CC(F)(F)F)nnn1-c1ccccc1Cl	-1.58%
CC(NS(=O)(=O)N(C)C)c1cccc(-n2cccn2)c1 (centres undefined)	-1.46%

Structure (SMILES)	cytotoxicity at 10 µM
O=C(NCC(O)c1cccc(F)c1)c1sccc1OC(F)F (centres undefined)	0.547%
CC(C)Cn1cnc(S(=O)(=O)Nc2cccnc2-n2cccn2)c1	-1.75%
CNC(=O)CN1CCC(CN(C)Cc2ccncc2Cl)CC1	-2.87%
CCc1noc(C(C)N2CCC(NS(=O)(=O)c3ccccc3)CC2)n1 (centres undefined)	7.87%
NC(=O)C(NCc1ccc(Cl)s1)c1ccccc1 (centres undefined)	2.8%
N#CCCN(CC1CC1)S(=O)(=O)c1cccc(Cl)c1	9.09%
Cc1ccc(-c2cc(CNC(=O)NC3CCCCNC3=O)on2)cc1 (centres undefined)	-145%
Cc1cc(Cn2cc(C#N)c(=O)c3ccccc32)on1	8.83%
O=C(NC1CCS(=O)(=O)c2ccccc21)c1sccc1C1CC1 (centres undefined)	3.63%
CCOc1cc(F)ccc1NC(=O)N(C(C)CS(C)(=O)=O)C1CC1 (centres undefined)	4.11%
Cc1ccc(S(=O)(=O)N2CC(C)Oc3ncccc32)c(F)c1 (centres undefined)	3.43%
CS(=O)(=O)NC1CCN(C(=O)c2ccc(F)cc2)CC1	2.3%
COc1ccc(NC(=O)NC(C)c2nc[nH]n2)cc1Cl (centres undefined)	0.0264%
CCSc1cc(C(=O)NCCNC(=O)N(C)C)ccn1	-3.63%
Cc1cc(NC(=O)C(c2cccc(F)c2)N2CCOCC2)sn1 (centres undefined)	-3.98%
CN(Cc1cnn(C)c1)C(=O)NCC1CCS(=O)(=O)C1 (centres undefined)	10.3%
Cc1n[nH]c(C2CN(C(=O)CCCn3cccn3)CCO2)n1 (centres undefined)	-0.138%
N#CC1(C(=O)NCc2ccc(F)cc2)CCCC1	7.57%
COc1ccnc(NC(=O)c2cnccn2)c1	7.97%
COCCN1CC(C(=O)Nc2ccc3c(c2)CCC(=O)N3C)CC1=O (centres undefined)	6.18%
CCC1CN(CC(=O)NCCOC)CCO1 (centres undefined)	-12.9%

Structure (SMILES)	cytotoxicity at 10 µM
CCN(CC)C(=O)c1ccc(CNc2ncc(C#N)cc2Cl)cc1	5.87%
CC(C)CCNc1nnc(C(C)C)s1	-10.6%
CN(C)S(=O)(=O)NCC1CCN(Cc2ccccc2F)CC1	-0.768%
O=C(NCCc1nncn1C1CC1)c1cc2ccccn2c1	-1.87%
CN(CC(=O)NC(C)(C#N)C1CC1)Cc1nc2ccccc2n1C (centres undefined)	-3.72%
Cc1ccc2nc(NCCN3CCOCC3)n(C)c(=O)c2c1	9.26%
COc1ccc(F)c(NCc2ccc(C(=O)N(C)C)[nH]2)c1	7.31%
Cc1ccc(NC(=O)NC(C)C(=O)N2CCS(=O)(=O)CC2)cc1 (centres undefined)	-5.1%
Cc1n[nH]c(C2CN(CC(=O)NCCc3ccsc3)CCO2)n1 (centres undefined)	-0.524%
Cc1ccsc1[C@@H]1CCN(C(=O)Cc2ccc(O)cc2)C[C@H]1O	-2.59%
CCC(C)N(Cc1ccsc1)C(=O)c1ccc2[nH]nnc2c1 (centres undefined)	13.3%
Cn1c(Cn2ccnc2)nnc1C1CCN(C(=O)c2ccncc2)CC1	-106%
CCc1ccccc1CN1CCN(Cc2ncc[nH]2)[C@H]2CS(=O)(=O)C[C@H]21	2.03%
CC1=C(C(=O)NCCc2n[nH]c3c2CCCC3)C(C)NC(=O)N1 (centres undefined)	-3.51%
CCN(C(=O)c1c(Cl)cnn1CC)C(C)C(N)=O (centres undefined)	-16.1%
CCCc1nc(C(=O)NCc2cccnc2-n2cncn2)cs1	-148%
c1cncc(NCCNC2CCSCC2)c1	-0.307%
CN1CCN(S(=O)(=O)NCC2COc3ccccc3C2)CC1 (centres undefined)	-3.33%
CCCn1ncnc1C(C)NC(=O)C1CCN(C(C)C)CC1 (centres undefined)	-139%
Cc1nc(CCCN2CCOCC2)n(Cc2ccc(F)cc2)n1	1.69%
CC[C@H]1CN(C(=O)CCn2c(C)cccc2=O)CC[C@@]1(C)O	8.51%

Structure (SMILES)	cytotoxicity at 10 µM
O=C(O)c1cc(-c2cccnc2)cc(S(=O)(=O)N2CCCCCC2)c1	-2.88%
CN1CCN(C2CCN(CCOc3ccccc3F)CC2)C1=O	0.174%
COc1ncccc1CNC(=O)c1cc(Cl)ccn1	-7.51%
CC(Cc1ccco1)NC(=O)Nc1ccc(N(C)C)nc1 (centres undefined)	-7.22%
Cc1nc(C)n(CC2CCCN2CCc2ccncc2)n1 (centres undefined)	-7.3%
CCOCCN1CCN(Cc2csc(-c3cnn(C)c3)n2)CC1	-4.95%
CC(C)c1n[nH]c(C2CN(CCc3cccs3)CCO2)n1 (centres undefined)	-4.57%
Cc1ccc(C(=O)NC2CCN(C(=O)Nc3ccccn3)CC2)s1	-4.54%
CCCN1CCN(C(=O)Cc2nc(-c3ccco3)oc2C)CC1	-6.14%
NC(=O)C1CN(C(=O)Nc2ccccc2N2CCCCCC2)CCO1 (centres undefined)	-6.31%
Cc1ccc(CN[C@@H]2COC[C@H]2Cc2cc(C)no2)cc1	-23.2%
CC(C)N(C)Cc1cnc2n1CCN(Cc1cccc(F)c1)C2	-2.92%
COCCNC(=O)c1cc(-c2cc[nH]n2)n2ccccc12	10.4%
O=C1CC2(CCN(Cc3ccccn3)C2)CN1c1cccnc1 (centres undefined)	-8.75%
COc1ccc(C(NCc2ccc(C#N)cc2)C2CC2)cc1 (centres undefined)	7.18%
CCn1nnc2c1C(COCCN(C)C)CN(Cc1ccc(C)s1)C2 (centres undefined)	4.44%
CN(C)C1CC2(CCN(C(=O)c3csnn3)CC2)c2ccccc21 (centres undefined)	-138%
NC(C(=O)N1CCSc2ccccc2C1)c1ccccc1 (centres undefined)	4.59%
c1csc(CN2Cc3nccn3CC(Cn3cncn3)C2)c1 (centres undefined)	-136%
O=C1CCC2(CCN(Cc3ccc(F)cc3)CC2)N1CCN1CCCC1	-4.72%
CCc1nccn1CC(=O)N1C[C@@H]2CC[C@H]1CN(c1ncccn1)C2	-7.9%
